The source of these data is ChEMBL document CHEMBL2396611, “Synthesis and mechanism of hypoglycemic activity of benzothiazole derivatives” (J Med Chem, 2013).

In brackets after ≈: the same amount, converted by molar mass. Activity calls are given as the source filed them.

The solubility is the dissolved amount per volume that the medium holds. The term logP denotes a log measure of how a compound divides between an organic and an aqueous phase. As usually defined, the half-life is the time needed for the level to fall by half in the phase considered.

In data set [1] the target is 5'-AMP-activated protein kinase catalytic subunit alpha-2 (Homo sapiens) (UniProt P54646). Kind of data set: Activation of human recombinant AMPK at 20 uM after 30 mins relative to control. The procedure, abridged: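 Recombinant human full-length AMPK assayed with a commercial luminescent kit. Compound at 20 μM or DMSO vehicle (1% v/v) added to the reaction mix for 30 min at ambient temperature. Activity read by luminometer against a calibration curve; basal activity with DMSO set as 100%.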
Sequence of 5'-AMP-activated protein kinase catalytic subunit alpha-2 (Homo sapiens) (P54646 whole entry, looked up): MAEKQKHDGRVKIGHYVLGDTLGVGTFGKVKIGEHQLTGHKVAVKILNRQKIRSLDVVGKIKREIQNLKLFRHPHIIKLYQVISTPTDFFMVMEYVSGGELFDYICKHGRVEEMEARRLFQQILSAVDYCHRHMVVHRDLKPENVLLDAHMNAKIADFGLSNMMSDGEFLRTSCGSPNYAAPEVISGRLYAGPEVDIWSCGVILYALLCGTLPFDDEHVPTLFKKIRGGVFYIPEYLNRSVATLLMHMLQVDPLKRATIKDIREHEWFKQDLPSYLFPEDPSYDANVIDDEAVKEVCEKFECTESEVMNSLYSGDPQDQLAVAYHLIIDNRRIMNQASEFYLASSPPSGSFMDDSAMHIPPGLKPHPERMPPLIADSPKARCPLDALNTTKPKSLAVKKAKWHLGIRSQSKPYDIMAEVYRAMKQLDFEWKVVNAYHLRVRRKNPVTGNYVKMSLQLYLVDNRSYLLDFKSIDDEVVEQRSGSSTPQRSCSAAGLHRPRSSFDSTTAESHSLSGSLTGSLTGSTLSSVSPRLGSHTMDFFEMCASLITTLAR

Data set [2] relates to L6. Kind of data set: Activation of AMPKalpha in rat L6 cells assessed as phosphorylation at Thr172 at 5 uM after 4 hrs by Western blot analysis relative to control. It is filed as cell-based. The procedure, abridged: (§1)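 L6 myotubes treated 4 h with increasing compound concentrations (5 to 150 μM) or DMSO. Whole-cell lysates immunoblotted for pThr172-AMPKα, AMPKα and α-tubulin; phosphorylation expressed relative to DMSO-treated control.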

The nature of data set [3]: Solubility of the compound in water. The format is physicochemical. The conditions noted are these: buffer.
Data set [4] can be described thus: Lipophilicity, log P of the compound. The format is physicochemical. The conditions noted are these: octanol/water.
A further data set deals with Cytochrome P450 3A4 (Homo sapiens, UniProt P08684). In words: Inhibition of CYP3A4 (unknown origin) by luminescent based assay. The format is ADME.
Sequence of Cytochrome P450 3A4 (P08684 whole entry): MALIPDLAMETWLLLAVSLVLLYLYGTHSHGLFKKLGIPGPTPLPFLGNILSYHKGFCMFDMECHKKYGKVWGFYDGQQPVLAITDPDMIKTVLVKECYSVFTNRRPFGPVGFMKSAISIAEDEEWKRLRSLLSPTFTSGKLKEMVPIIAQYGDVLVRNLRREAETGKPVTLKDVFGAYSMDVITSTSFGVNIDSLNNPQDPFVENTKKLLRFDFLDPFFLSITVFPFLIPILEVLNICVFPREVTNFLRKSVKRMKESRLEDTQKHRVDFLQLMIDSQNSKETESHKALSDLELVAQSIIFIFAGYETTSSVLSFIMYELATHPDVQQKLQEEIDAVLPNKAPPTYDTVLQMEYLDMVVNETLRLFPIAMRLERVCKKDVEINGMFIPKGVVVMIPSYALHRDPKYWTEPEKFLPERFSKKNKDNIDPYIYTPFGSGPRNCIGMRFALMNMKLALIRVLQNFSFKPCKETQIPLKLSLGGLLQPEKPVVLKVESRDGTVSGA
Data set [5] deals with 5'-AMP-activated protein kinase catalytic subunit alpha-2 (Rattus norvegicus) (UniProt Q09137). In words: Increase in AMPK-mediated myc-tagged GLUT4 translocation in rat L6 cell plasma membrane at 25 uM after 5 hrs by colorimetric analysis. The procedure, abridged: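 L6 lines stably carrying GLUT4myc or GLUT1myc, treated 5 h with test agent or DMSO; insulin given for 30 min. Live myotubes incubated with rabbit anti-c-Myc (1:200), washed, fixed in 3% formaldehyde, then HRP anti-rabbit IgG (1:2000). Developed with OPD and read at 492 nm to give relative surface transporter abundance.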
Sequence of 5'-AMP-activated protein kinase catalytic subunit alpha-2 (Rattus norvegicus) (Q09137 whole entry): as the sequence (P54646 whole entry, looked up) above, with M114V, H150Q, V241I, S348T, S355M, F502V, T505S, S509N, V528A, T549A counted along it

Data set [6] deals with L6. In words: Effect on total GLUT1 expression in rat L6 cell lysate at 25 uM after 30 mins to 5 hrs by Western blot analysis. The format is functional, cell-based. The procedure, abridged:
(§2)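 Fully differentiated L6 myotubes, preconditioned in αMEM with 23.0 mM D-glucose; insulin exposure 30 min, test exposure 5 h. Whole-cell lysates made in Tris-HCl pH 7.5 buffer with phosphatase and protease inhibitors, 40 min at 4 °C. Protein measured by Bradford, 5-60 µg per lane. Western blot probed with rabbit polyclonal anti-GLUT1 or anti-GLUT4.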
(In general: In western blotting, separated proteins are transferred to a membrane and probed.)

Data set [7] deals with 5'-AMP-activated protein kinase catalytic subunit alpha-2 (Rattus norvegicus) (UniProt Q09137). In words: Activation of AMPK in rat L6 cells assessed as ACC phosphorylation at Ser79 at 25 uM after 3 hrs by Western blot analysis relative to control. It is filed as cell-based. The essentials:
(§3)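 Fully differentiated L6 myotubes, preincubated 3 h with or without 5 μM Compound C. Test agents: compound at 25 μM for 3 h, sorbitol 250 mM for 40 min, AICAR 4 mM for 30 min. Whole-cell lysates probed by Western blot for pSer79-ACC, ACC, pThr642-AS-160, AS-160 and α-tubulin; band densities summarized, n=3, vs respective controls.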

The next data set addresses Cytochrome P450 2C19 (Homo sapiens, UniProt P33261). Kind of data set: Inhibition of CYP2C19 (unknown origin) by luminescent based assay. It is filed as ADME.
Data set [8] in a line: Half life in BALB/c mouse liver microsomes at 2 uM. It is filed as ADME, Microsome.
The target in data set [9] is 5'-AMP-activated protein kinase catalytic subunit alpha-2 (Rattus norvegicus) (UniProt Q09137). In words: Activation of AMPK in rat L6 cells assessed as increase of [3H]dGlc uptake after 5 hrs in presence of PI3K inhibitor wortmannin. The format is cell-based. The essentials: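 Myotubes treated with compound, insulin or vehicle in the absence or presence of 100 nM wortmannin or 100 nM Akt/PKB inhibitor, each added 30 min before compound or insulin. Compound C 5 μM was added 5 h before the uptake assay. Rate then measured by the standard 5-min [3H]dGlc uptake assay.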

Data set [10] concerns Mus musculus. Kind of data set: Antidiabetic activity in KKAy mouse assessed as reduction of blood glucose level at 30 to 75 mg/kg, sc bid for 4 days measured on day 3 relative to control. Details: scale not given: the % may be the effect or the level left. It is filed as functional. To be noted: dose mg/kg 30-75; route subcutaneous. The procedure, abridged: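 Hyperglycemic KKAy mice injected s.c. twice daily for 4 days with compound at 30 or 75 mg/kg suspended in sesame oil; controls received sesame oil (150 µl). Blood glucose measured at the indicated times, with day-zero levels taken as 100%. n=10 per group, mean ± SEM, compared with oil-treated group.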

For data set [11], the target named is 5'-AMP-activated protein kinase catalytic subunit alpha-2 (Rattus norvegicus) (UniProt Q09137). Kind of data set: Activation of AMPK in rat L6 cells assessed as AS-160 phosphorylation at Thr642 at 250 mM after 40 mins by Western blot analysis relative to control. It is filed as cell-based. The essentials: as §3
The subject of data set [12] is L6. Kind of data set: Activation of AMPKalpha in rat L6 cells assessed as phosphorylation at Thr172 at 150 uM after 4 hrs by Western blot analysis. It is filed as cell-based. The essentials:
as §1

The nature of data set [13]: Intrinsic clearance in BALB/c mouse liver microsomes at 2 uM. It is filed as ADME, Microsome. The conditions noted are these: read-out: CLH.
For data set [14], the system named is L6. In words: Activation of AMPKalpha in rat L6 cells assessed as phosphorylation at Thr172 at 50 uM after 4 hrs by Western blot analysis relative to control. The format is cell-based. The essentials:
as §1

Data set [15] concerns the target 5'-AMP-activated protein kinase catalytic subunit alpha-2 (Rattus norvegicus) (UniProt Q09137). Kind of data set: Activation of AMPK in rat L6 cells assessed as increase of [3H]dGlc uptake at 25 uM after 5 hrs relative to control. It is filed as cell-based. The essentials:
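Fully differentiated L6 myotubes preincubated 24 h in αMEM with 2% FCS and 23.0 mmol/L D-glucose, then 4 h serum-free with 0.5% BSA. Compound or DMSO vehicle given for the indicated times or concentrations. Uptake read after 5 min at room temperature in PBS pH 7.4 with 0.1 mmol/L dGlc and 1.3 μCi/mL [3H]dGlc, by scintillation of SDS lysates. Zero-time basal rate set as 100%; n=6.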

Data set [16] has as its system Mus musculus. In words: Toxicity in overnight fast KKAy mouse assessed as reduction of daily food intake at 30 to 75 mg/kg, sc bid for 2 days. It is filed as organism-based. Details: dose 30-75 mg/kg, route subcutaneous. The conditions noted are these: in vivo, 48 h. The procedure, abridged: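 Hyperglycemic KKAy mice given 30 or 75 mg/kg s.c. twice daily as a suspension in sesame oil; controls received oil (150 µl). Daily food intake recorded over the 2-day treatment; n=10 per group, mean ± SEM.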

Data set [17] has as its target 5'-AMP-activated protein kinase catalytic subunit alpha-2 (Rattus norvegicus) (UniProt Q09137). In words: Activation of AMPK in rat L6 cells assessed as AS-160 phosphorylation at Thr642 after 30 mins by Western blot analysis relative to control.
Data set [18] concerns L6. In words: Effect on total GLUT4 expression in rat L6 cell lysate at 25 uM after 30 mins to 5 hrs by Western blot analysis. It is filed as functional, cell-based. The essentials: as §2
Data set [19] has as its system L6. Kind of data set: Activation of AMPKalpha in rat L6 cells assessed as phosphorylation at Thr172 at 150 uM after 4 hrs by Western blot analysis relative to control. The format is cell-based. The essentials:
as §1

The subject of data set [20] is L6. Kind of data set: Activation of AMPKalpha in rat L6 cells assessed as phosphorylation at Thr172 at 10 uM after 4 hrs by Western blot analysis relative to control. The format is cell-based. The essentials:
as §1

Sequence of Cytochrome P450 2C19 (P33261 whole entry): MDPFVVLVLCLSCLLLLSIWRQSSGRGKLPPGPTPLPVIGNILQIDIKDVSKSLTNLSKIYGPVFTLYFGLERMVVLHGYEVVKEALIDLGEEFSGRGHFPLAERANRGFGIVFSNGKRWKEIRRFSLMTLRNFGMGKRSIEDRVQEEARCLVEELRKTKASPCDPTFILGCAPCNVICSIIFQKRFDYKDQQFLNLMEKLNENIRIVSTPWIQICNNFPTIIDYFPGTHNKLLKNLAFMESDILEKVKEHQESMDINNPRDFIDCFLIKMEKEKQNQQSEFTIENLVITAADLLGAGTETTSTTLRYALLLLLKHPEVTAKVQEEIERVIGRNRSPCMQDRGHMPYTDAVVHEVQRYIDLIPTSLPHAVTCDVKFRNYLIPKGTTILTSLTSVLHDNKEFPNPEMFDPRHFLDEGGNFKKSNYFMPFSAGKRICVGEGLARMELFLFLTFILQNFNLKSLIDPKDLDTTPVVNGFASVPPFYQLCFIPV

`CCOc1ccc2nc(SCc3nc4ccccc4s3)sc2c1`: the fold change (FC) in data set [1] stood at 4.3; in the data set on L6 [2], 2; in [7], 1.75; in data set [11] it was 1.55; in the data set on L6 [12], 7.6; in the data set on L6 [14] it was 6. Besides, the figures for the fold change (FC) (in data set [17]; with L6 [19]; with L6 [20]) were 1.62, 7.6 and 4.7, respectively. In addition, in [3], the solubility was 12.1 µM (≈ 4.33 µg/mL). For the same compound, the logP in [4] is 4.34. Further, the results for the “inhibition (INH)” value against Cytochrome P450 3A4 and at Cytochrome P450 2C19 were 77.1% and “Not Active”, respectively. The result in data set [5], in [9] and in data set [15] was Active. Moreover, the result with L6 [6] and with L6 [18] was inactive. In data set [8], this compound came in with a half-life at 2 µM of 2.4 min. The values for the Activity in the data set with Mus musculus [10] and in the data set with Mus musculus [16] were 50% and “Non-toxic”, respectively. The microsomal CLint at 2 µM in data set [13] was determined as 692 µL/min/mg.
